Test results reported in ChEMBL document CHEMBL1121717, “Tetrahydro-2-benzoxepins: a novel family of hypotensives” (1981).
Calls of active or inactive are those of the source. No cut-off for these calls is given here.

What was measured:
Felis catus [1] = assay: Effect of compound on blood pressure was measured in baroreceptor denervated cats at time 20min, after iv administration of 1.0 mg/kg; format: functional
Method in brief: (§1)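 Cats of either sex anesthetized i.p. with sodium diallylbarbituric acid (60 mg/kg) plus urethane (240 mg/kg), placed in stereotaxic frame, tracheal tube inserted; femoral artery cannulated for arterial pressure, femoral vein for drug. Sympathetic activity recorded from preganglionic splanchnic nerve. 1.0 mg/kg iv; n = 6 treated, n = 8 vehicle; MAP, HR and % SNA (0 min = 100) read at 0–60 min; mean ± error.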

Felis catus [2] = assay: Effect of compound on heart rate was measured in baroreceptor denervated cats at time 40min, after iv administration of 1.0 mg/kg; format: functional; method in brief: as §1
Felis catus [3] = assay: Effect of compound on sympathetic nerve activity was measured in baroreceptor denervated cats at time 5min, after iv administration of 1.0 mg/kg; format: functional; method in brief: as §1
Felis catus [4] = assay: Effect of compound on blood pressure was measured in baroreceptor denervated cats at time 60min, after iv administration of 1.0 mg/kg; format: functional; method in brief: as §1
Rattus norvegicus [5] = assay: Oral hypotensive activity of compound was tested in conscious rats after oral administration at 50 mg/Kg dose; -49/-52; format: functional, organism-based
Rattus norvegicus [6] = assay: Oral hypotensive activity of compound was tested in conscious rats after oral administration at 5 mg/Kg dose; -24/-9; format: functional, organism-based
Felis catus [7] = assay: Effect of compound on heart rate was measured in baroreceptor denervated cats at time 5min, after iv administration of 1.0 mg/kg; format: functional; method in brief: as §1
Felis catus [8] = assay: Effect of compound on sympathetic nerve activity was measured in baroreceptor denervated cats at time 40min, after iv administration of 1.0 mg/kg; format: functional; method in brief: as §1
Felis catus [9] = assay: Effect of compound on sympathetic nerve activity was measured in baroreceptor denervated cats at time 10min, after iv administration of 1.0 mg/kg; format: functional; method in brief: as §1
Felis catus [10] = assay: Effect of compound on sympathetic nerve activity was measured in baroreceptor denervated cats at time 20min, after iv administration of 1.0 mg/kg; format: functional; method in brief: as §1
Felis catus [11] = assay: Effect of compound on blood pressure was measured in baroreceptor denervated cats at time 5min, after iv administration of 1.0 mg/kg; format: functional; method in brief: as §1
Felis catus [12] = assay: Effect of compound on heart rate was measured in baroreceptor denervated cats at time 20min, after iv administration of 1.0 mg/kg; format: functional; method in brief: as §1
Felis catus [13] = assay: Effect of compound on blood pressure was measured in baroreceptor denervated cats at time 40min, after iv administration of 1.0 mg/kg; format: functional; method in brief: as §1
Felis catus [14] = assay: Effect of compound on blood pressure was measured in baroreceptor denervated cats at time 0 min, after iv administration of 1.0 mg/kg; format: functional; method in brief: as §1
Felis catus [15] = assay: Effect of compound on heart rate was measured in baroreceptor denervated cats at time 10min, after iv administration of 1.0 mg/kg; format: functional; method in brief: as §1
Felis catus [16] = assay: Effect of compound on sympathetic nerve activity was measured in baroreceptor denervated cats at time 60min, after iv administration of 1.0 mg/kg; format: functional; method in brief: as §1
Felis catus [17] = assay: Effect of compound on blood pressure was measured in baroreceptor denervated cats at time 10min, after iv administration of 1.0 mg/kg; format: functional; method in brief: as §1
Felis catus [18] = assay: Effect of compound on heart rate was measured in baroreceptor denervated cats at time 0min, after iv administration of 1.0 mg/kg; format: functional; method in brief: as §1
Felis catus [19] = assay: Effect of compound on sympathetic nerve activity was measured in baroreceptor denervated cats at time 0min, after iv administration of 1.0 mg/kg; format: functional; method in brief: as §1
Felis catus [20] = assay: Effect of compound on heart rate was measured in baroreceptor denervated cats at time 60min, after iv administration of 1.0 mg/kg; format: functional; method in brief: as §1

## COc1cc2c(cc1OC)C(CCN1CCN(c3ccc(F)cc3)CC1)OCCC2.Cl (stereo not given)
Felis catus [1]
  MAP: 95
Felis catus [2]
  HR: 231
Felis catus [3]
  SNA: 72%
Felis catus [4]
  MAP: 109
Rattus norvegicus [5]
  Delta blood pressure: Active
Rattus norvegicus [6]
  Delta blood pressure: Active
Felis catus [7]
  HR: 229
Felis catus [8]
  SNA: 88%
Felis catus [9]
  SNA: 76%
Felis catus [10]
  SNA: 86%
Felis catus [11]
  MAP: 75
Felis catus [12]
  HR: 230
Felis catus [13]
  MAP: 107
Felis catus [14]
  MAP: 131
Felis catus [15]
  HR: 230
Felis catus [16]
  SNA: 96%
Felis catus [17]
  MAP: 85
Felis catus [18]
  HR: 229
Felis catus [19]
  SNA: 100%
Felis catus [20]
  HR: 232
